Test results: ChEMBL document CHEMBL2346583, “Synthesis of new fluorinated, 2-substituted 5-pyrrolidinylsulfonyl isatin derivatives as caspase-3 and caspase-7 inhibitors: nonradioactive counterparts of putative PET-compatible apoptosis imaging agents” (Bioorg Med Chem, 2013)

Key:
Caspase-7 = target: T1, Caspase-7 (Homo sapiens, UniProt P55210); assay: Inhibition of human recombinant caspase 7 assessed as decrease in AMC release using Ac-Asp-Glu-Val-Asp-AMC as substrate preincubated with enzyme for 10 mins prior to substrate addition measured after 10 mins by fluorescence microplate analysis
T1 sequence (P55210 whole entry): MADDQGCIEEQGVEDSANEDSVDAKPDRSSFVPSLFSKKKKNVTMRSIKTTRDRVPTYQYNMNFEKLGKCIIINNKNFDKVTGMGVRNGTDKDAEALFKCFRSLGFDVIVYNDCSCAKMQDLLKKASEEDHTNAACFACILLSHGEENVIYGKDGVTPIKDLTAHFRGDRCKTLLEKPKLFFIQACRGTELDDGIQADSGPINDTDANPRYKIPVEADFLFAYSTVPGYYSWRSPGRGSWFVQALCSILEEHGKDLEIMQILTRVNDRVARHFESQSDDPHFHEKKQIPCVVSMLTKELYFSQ
Procedure, shortened: (§1)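 Recombinant human caspase at 0.5 units per assay (defined as 500 pmol substrate converted in 60 min), diluted in reaction buffer. Compounds in DMSO, tested at final concentrations from 500 µM down to 5 pM in tenfold steps. Enzyme and compound pre-incubated for 10 min at 37 °C. AMC peptide substrate then added to a final 10 µM and reacted for 10 min. IC50 obtained by nonlinear regression.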

Caspase-6 = target: T2, Caspase-6 (Homo sapiens, UniProt P55212); assay: Inhibition of human recombinant caspase 6 assessed as decrease in AMC release using Ac-Val-Glu-Ile-Asp-AMC as substrate preincubated with enzyme for 10 mins prior to substrate addition measured after 10 mins by fluorescence microplate analysis; procedure, shortened: as §1
T2 sequence (P55212 whole entry): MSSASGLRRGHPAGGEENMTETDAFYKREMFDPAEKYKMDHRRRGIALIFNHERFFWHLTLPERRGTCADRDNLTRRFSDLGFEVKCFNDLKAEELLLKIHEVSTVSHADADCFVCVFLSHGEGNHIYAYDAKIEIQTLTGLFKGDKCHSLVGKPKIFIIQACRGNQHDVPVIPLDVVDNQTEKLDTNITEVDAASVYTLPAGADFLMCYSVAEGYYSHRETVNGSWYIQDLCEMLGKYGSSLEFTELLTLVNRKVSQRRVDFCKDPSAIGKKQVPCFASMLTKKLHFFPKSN

Caspase-3 = target: T3, Caspase-3 (Homo sapiens, UniProt P42574); assay: Inhibition of human recombinant caspase 3 assessed as decrease in AMC release using Ac-Asp-Glu-Val-Asp-AMC as substrate preincubated with enzyme for 10 mins prior to substrate addition measured after 10 mins by fluorescence microplate analysis; procedure, shortened: as §1
T3 sequence (P42574 whole entry): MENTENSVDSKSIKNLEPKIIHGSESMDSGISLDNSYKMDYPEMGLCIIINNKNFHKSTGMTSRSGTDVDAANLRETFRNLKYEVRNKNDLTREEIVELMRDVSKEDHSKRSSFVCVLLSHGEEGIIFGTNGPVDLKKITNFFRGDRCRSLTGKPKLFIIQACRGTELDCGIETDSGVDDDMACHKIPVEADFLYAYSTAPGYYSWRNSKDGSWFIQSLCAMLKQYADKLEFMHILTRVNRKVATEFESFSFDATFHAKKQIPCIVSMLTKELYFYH

Caspase-1 = target: T4, Caspase-1 (Homo sapiens, UniProt P29466); assay: Inhibition of human recombinant caspase 1 assessed as decrease in AMC release using Ac-Tyr-Val-Ala-Asp-AMC as substrate preincubated with enzyme for 10 mins prior to substrate addition measured after 10 mins by fluorescence microplate analysis; procedure, shortened: as §1
T4 sequence (P29466 whole entry): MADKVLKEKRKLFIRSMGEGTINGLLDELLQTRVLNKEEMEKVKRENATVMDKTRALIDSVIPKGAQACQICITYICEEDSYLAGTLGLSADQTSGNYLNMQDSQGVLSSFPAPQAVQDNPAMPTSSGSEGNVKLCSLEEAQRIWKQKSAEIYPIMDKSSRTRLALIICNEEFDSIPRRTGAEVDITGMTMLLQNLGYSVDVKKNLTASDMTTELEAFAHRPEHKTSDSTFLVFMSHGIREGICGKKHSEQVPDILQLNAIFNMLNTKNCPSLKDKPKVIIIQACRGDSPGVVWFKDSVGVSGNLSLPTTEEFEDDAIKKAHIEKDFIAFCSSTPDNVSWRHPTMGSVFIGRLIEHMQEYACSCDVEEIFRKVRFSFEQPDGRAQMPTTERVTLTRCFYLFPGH

Compound	IC50 (Caspase-7) [nM]	IC50 (Caspase-6) [nM]	IC50 (Caspase-3) [nM]	IC50 (Caspase-1) [nM]
O=C1C(=O)N(CCCCF)c2ccc(S(=O)(=O)N3CCC[C@H]3COCC(F)(F)F)cc21	265	> 500000	149	30700
COCC[C@@H]1CCCN1S(=O)(=O)c1ccc2c(c1)C(=O)C(=O)N2	540	> 500000	349	12100
CCCCN1C(=O)C(=O)c2cc(S(=O)(=O)N3CCC[C@H]3COCC)ccc21	64.6	2610	25.6	18400
O=C1C(=O)N(CCCCF)c2ccc(S(=O)(=O)N3CCC[C@H]3COCCF)cc21	9.68	> 500000	74.3	45800
COCC[C@@H]1CCCN1S(=O)(=O)c1ccc2c(c1)C(=O)C(=O)N2CCCCF	12.3	1030	92.3	7340
COCCCC1CCCN1S(=O)(=O)c1ccc2c(c1)C(=O)C(=O)N2 (racemic)	125	> 500000	1580	11600
CCOC[C@@H]1CCCN1S(=O)(=O)c1ccc2c(c1)C(=O)C(=O)N2	13.2	> 500000	1120	> 500000
CCCCN1C(=O)C(=O)c2cc(S(=O)(=O)N3CCCC3CCCOC)ccc21 (racemic)	515	> 500000	170	> 500000
CCCCN1C(=O)C(=O)c2cc(S(=O)(=O)N3CCC[C@H]3COCCF)ccc21	39.6	> 500000	4.79	24700
CCOC[C@@H]1CCCN1S(=O)(=O)c1ccc2c(c1)C(=O)C(=O)N2CCCCF	218	> 500000	365	> 500000

Next, values leading:

IC50 (Caspase-7) [nM]	IC50 (Caspase-6) [nM]	IC50 (Caspase-3) [nM]	IC50 (Caspase-1) [nM]	Compound
1420	> 500000	1060	14700	O=C1Nc2ccc(S(=O)(=O)N3CCC[C@H]3COCC(F)(F)F)cc2C1=O
24.6	> 500000	94.3	15500	CCCCN1C(=O)C(=O)c2cc(S(=O)(=O)N3CCC[C@H]3CCOC)ccc21
7.47	> 500000	46.8	25900	CCCCN1C(=O)C(=O)c2cc(S(=O)(=O)N3CCC[C@H]3COCC(F)(F)F)ccc21
33.7	> 500000	184	> 500000	COCCCC1CCCN1S(=O)(=O)c1ccc2c(c1)C(=O)C(=O)N2CCCCF (racemic)
1330	> 500000	346	18400	O=C1Nc2ccc(S(=O)(=O)N3CCC[C@H]3COCCF)cc2C1=O
